Rows were chosen to be rich in hits. Some 2% of all compounds tested hit in one or more screens of this group.
STEP inh = blocks human striatal-enriched tyrosine phosphatase; P54829; recombinant STEP, OMFP fluorogenic substrate, fluorescence; inhibition, % at 20 µM; actives 0.25% (n = 360,000); AID 588621;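 active means inhibition at 20 µM, scaled per plate between control wells, above about 37%, limit read from the data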;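 further: 0% = DMSO with enzyme and substrate and 100% = substrate only without enzyme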
Target sequence (P54829 whole entry, looked up): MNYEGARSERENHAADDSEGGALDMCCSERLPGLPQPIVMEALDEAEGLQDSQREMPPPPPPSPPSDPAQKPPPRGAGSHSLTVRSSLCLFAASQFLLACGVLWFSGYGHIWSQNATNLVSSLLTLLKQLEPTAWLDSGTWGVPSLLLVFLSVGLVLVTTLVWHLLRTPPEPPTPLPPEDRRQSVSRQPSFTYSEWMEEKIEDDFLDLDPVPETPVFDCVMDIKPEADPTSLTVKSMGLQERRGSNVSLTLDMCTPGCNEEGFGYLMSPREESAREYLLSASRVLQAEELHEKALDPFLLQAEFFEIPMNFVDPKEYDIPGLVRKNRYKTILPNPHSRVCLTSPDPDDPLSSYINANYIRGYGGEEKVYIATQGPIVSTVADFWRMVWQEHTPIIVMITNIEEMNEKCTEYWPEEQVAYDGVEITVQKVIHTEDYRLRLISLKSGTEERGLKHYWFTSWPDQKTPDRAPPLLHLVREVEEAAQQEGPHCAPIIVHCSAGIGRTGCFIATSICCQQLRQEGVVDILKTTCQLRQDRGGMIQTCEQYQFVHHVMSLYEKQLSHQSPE
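Material: STEP (striatal-enriched tyrosine phosphatase) enzyme, cell-free; Compound dosing: 20 µM single dose in 1% DMSO; Technique: fluorescence read at 480 nm ex / 540 nm em; Times: reaction 20 min, ambient temperature; Medium: 50 mM Bis-Tris pH 6.0 with 2.5 mM DTT and 0.005% Tween 20; Also added: OMFP at 25 µM.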
DNMT1 inh = DNMT1 (human) enzyme inhibition | inhibition (reported as % activation of signal), % at 10 µM | DNMT1 molecular beacon, Hinp1I cleavage, fluorescence | P26358 | actives 0.83% (n = 360,000); in the data active means inhibition above about 50%
Rpn11 block = blocks the human proteasome subunit Rpn11; AID 588493; human 26S proteasome, Ub4-pepOG fluorescence polarization; 20S core pre-blocked with epoxomicin; O00487; inhibition, % at 20 µM; actives 0.59% (n = 360,000);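 active means inhibition at 20 µM, scaled to each plate's controls, above about 33%, limit read from the data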
Scp1 inh = blocks human Scp-1 phosphatase activity. Q9GZU7. Recombinant Scp1, phosphopeptide, malachite green phosphate absorbance. inhibition, % at 20 µM. actives 0.88% (n = 340,000). AID 493091;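 active means inhibition above about 50% at 20 µM, limit read from the data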;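 further: plate controls were DMSO wells with enzyme for no effect and wells lacking enzyme for full effect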
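Material – SCP-1 phosphatase catalytic domain, residues 76-261 · Buffer or medium – Acidic Tris acetate buffer with magnesium and detergent · Also added – Phospho 17-mer peptide substrate · Compound – single 20 µM dose, 1% DMSO · Times – 45 min room-temperature reaction, 5 min colour, 30 min stabiliser · Technique – Phosphate-binding colour reagent, absorbance read at 630 nm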
LMPTP block = LMPTP (human) inhibition; P24666; recombinant LMPTP-A, OMFP fluorogenic substrate, fluorescence intensity; inhibition, % at 20 µM; actives 0.22% (n = 360,000);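 active means compounds that cut the enzyme signal by at least half of the control window in the single-dose screen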;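 further: plate controls were DMSO wells with enzyme plus substrate for no effect and substrate without enzyme for full effect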
Target sequence (P24666 whole entry, looked up): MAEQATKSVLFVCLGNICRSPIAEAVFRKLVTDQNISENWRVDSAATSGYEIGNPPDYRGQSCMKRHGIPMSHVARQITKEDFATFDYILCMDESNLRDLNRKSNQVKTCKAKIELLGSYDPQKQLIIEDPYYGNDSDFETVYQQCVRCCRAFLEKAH
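Test system – LMPTP-A enzyme · Amount – LMPTP-A at 0.625 nM final in the reaction · Buffer or medium – Bis-Tris pH 6.0, DTT, detergent · Reagent – OMFP 400 µM · Doses – single 20 µM dose · Schedule – reaction 50 min, room temperature, dark · Detection – fluorescence intensity of OMFP turnover product · Evaluation – percent inhibition versus substrate-only and uninhibited controls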
DNMT1 interf DR = beacon fluorescence artifact, dose response counter-screen. shares compounds with DNMT1 inh. molecular beacon fluorescence, spectral interference counter-screen. IC50, µM. 200 tested, under 10 active; call rule not given here
DNMT1 inh conf = confirmation of human DNMT1 inhibitors; shares compounds with DNMT1 inh; DNMT1 molecular beacon HinP1I cleavage, fluorescence; inhibition, % at 10 µM; actives 8% (n = 2,300);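 active means average inhibition of at least 30% in the single-concentration confirmation test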
DNMT1 interf = counter-screen for DNMT1 inhibitors: spectral interference; actives 1% (n = 2,300); activation (fluorescence interference), % at 10 µM; shares compounds with DNMT1 inh; DNMT1 molecular beacon spectral interference counterscreen, fluorescence 485/520;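 active means activation of at least 30% at 10 µM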;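 further: DNMT1 catalytic domain with a HinP1I cleavage step and a FAM/dabcyl DNA beacon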
Rpn11 inh conf = confirmation of human proteasome Rpn11 inhibitors; shares compounds with Rpn11 block; purified human 26S proteasome, Ub4-pepOG fluorescence polarization; proteasome pretreated with epoxomicin; inhibition, % at 20 µM; actives 29% (n = 1,900)
MMP-2 inh = blocks human MMP-2, flagging nonselective RPN11 hits; inhibition, % at 20 µM; recombinant MMP-2, FRET peptide cleavage fluorescence; AID 602330; actives 4% (n = 1,900); shares compounds with Rpn11 block;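 further: human MMP-2 activated beforehand with APMA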
Thrombin inh = counter-screen for RPN11 inhibitors: inhibition of bovine thrombin | inhibition, % at 20 µM | shares compounds with Rpn11 block | actives 13% (n = 1,900) | bovine thrombin cleavage of Ub4-pepOG, fluorescence polarization;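 active means mean inhibition at least 40% at 20 µM, or signal 3 deviations below plate average, so some actives read negative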;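 further: plate controls were thrombin with DMSO for no effect and buffer wells lacking thrombin for full effect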
STEP conf = STEP (human) phosphatase inhibition, single concentration confirmation; shares compounds with STEP inh; recombinant STEP, OMFP fluorogenic substrate, fluorescence; inhibition, % at 20 µM; actives 32% (n = 520); call rule not given here;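 further: 0% = enzyme with substrate plus DMSO and 100% = substrate without enzyme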
An asterisk follows results filed as active. Unless noted, no stated cut-off is given here; in the data, active means inhibition above about 40%; inactive means the rest.

How did CC(C)N1CCc2c(sc(NC(=O)c3cc(-c4cccs4)nc4ccccc34)c2C(N)=O)C1 do in these assays?
STEP inh: 10.1; DNMT1 inh: -13.7; Rpn11 block: 56.8*; Scp1 inh: -4.8; LMPTP block: 0.8; Rpn11 inh conf: 128.1*; MMP-2 inh: 1.5; Thrombin inh: 56.3*

Results for O=c1[nH]cc(S(=O)(=O)N2CCN(c3ccc(F)cc3)CC2)c(=O)[nH]1 ?
STEP inh: -0.3; DNMT1 inh: 7.4; Rpn11 block: -2.2; LMPTP block: -1.6

How did Cc1ccccc1NP1(=O)OCCCN1Cc1ccccc1Cl (stereo unspecified) do in these assays?
STEP inh: -4.2; DNMT1 inh: 2.1; Rpn11 block: 3.3; Scp1 inh: -13.3; LMPTP block: -1.0

What do the screens show for `CCOC(=O)CC(=O)CSc1nc2sc(C)cc2c(=O)n1Cc1ccco1`?
STEP inh: 3.2; DNMT1 inh: -3.7; Rpn11 block: 12.2; Scp1 inh: -20.2; LMPTP block: -0.1

What do the screens show for `N#Cc1c(SCC(=O)Nc2nncs2)sc2c(O)cc(=O)[nH]c12`?
STEP inh: 38.0; DNMT1 inh: 70.8*; Rpn11 block: 52.7*; Scp1 inh: 80.9*; LMPTP block: 3.6; DNMT1 inh conf: 3.1; DNMT1 interf: -0.6; Rpn11 inh conf: 36.6; MMP-2 inh: 52.1*; Thrombin inh: 9.1

How did O=[N+]([O-])c1ccc(-c2cnc[nH]2)cc1 do in these assays?
STEP inh: 0.9; DNMT1 inh: 0.6; Rpn11 block: 4.4; Scp1 inh: 33.6; LMPTP block: -0.8

What do the screens show for `COc1cccc(NC2=Nc3cccc4cccc2c34)c1`?
STEP inh: -5.3; DNMT1 inh: -6.1; Rpn11 block: 45.2*; Scp1 inh: -2.3; LMPTP block: 8.6; Rpn11 inh conf: 44.3*; MMP-2 inh: -25.8; Thrombin inh: 20.9

How did CNc1ccc(Br)cc(C(=O)/C=C/c2cc(OC)ccc2OC)c1=O do in these assays?
STEP inh: 6.2; DNMT1 inh: 14.2; Rpn11 block: 0.5; Scp1 inh: -7.0; LMPTP block: 13.2

Results for CCCc1nc2sc3ccccc3c(=O)c2c(=O)n1Cc1ccc(OC)cc1 ?
STEP inh: 4.6; DNMT1 inh: -0.6; Rpn11 block: 6.7; Scp1 inh: -3.3; LMPTP block: 3.4

What do the screens show for `O=c1c2c3nc4ccccc4nc3n(-c3ccc4c(c3)OCCO4)c2ncn1C1CCCC1`?
STEP inh: 51.2*; DNMT1 inh: 71.7*; Rpn11 block: 128.5*; Scp1 inh: 84.8*; LMPTP block: 26.1; DNMT1 inh conf: 2.7; DNMT1 interf: -6.3; Rpn11 inh conf: -1.6; MMP-2 inh: -13.2; Thrombin inh: -17.5; STEP conf: -2.8

How did C(=Cc1nc2ccccc2o1)c1ccc2c(c1)OCO2 do in these assays?
STEP inh: -0.3; DNMT1 inh: -2.6; Rpn11 block: -7.7; LMPTP block: -0.5

What do the screens show for `NS(=O)(=O)c1ccc(N/C=C\C(=O)c2ccc3ccccc3c2)cc1`?
STEP inh: 3.1; DNMT1 inh: 88.1*; Rpn11 block: 44.6*; Scp1 inh: -0.9; LMPTP block: 11.7; DNMT1 inh conf: 2.1; DNMT1 interf: 3.4; Rpn11 inh conf: 67.1*; MMP-2 inh: 37.5; Thrombin inh: -11.7

How did COc1ccc(CN2CCN(c3ccccc3OC)CC2)cc1OC do in these assays?
STEP inh: 91.1*; DNMT1 inh: 66.6*; Rpn11 block: -6.6; Scp1 inh: 0.4; LMPTP block: -0.9; DNMT1 inh conf: 0.5; DNMT1 interf: 4.3; STEP conf: -4.2

Results for COc1ccccc1Nc1c([N+](=O)[O-])cc(C)cc1[N+](=O)[O-] ?
STEP inh: 5.4; DNMT1 inh: 0.6; Rpn11 block: -3.4; Scp1 inh: -4.7; LMPTP block: 3.2

How did C[C@@H](CN=[N+]=[N-])CN1CC[C@H](C(C)(C)C)CCC1=O do in these assays?
STEP inh: -1.8; DNMT1 inh: -1.8; Rpn11 block: -10.4; Scp1 inh: -1.0; LMPTP block: -1.6

Results for Oc1nc(Nc2ccc(Cl)cc2Cl)sc1/C=C1\C=Nc2ccccc21 ?
STEP inh: -0.3; DNMT1 inh: -22.1; Rpn11 block: 56.5*; Scp1 inh: -1.2; LMPTP block: 2.4; Rpn11 inh conf: 60.1*; MMP-2 inh: 21.5; Thrombin inh: 44.9*

Results for CC(=O)Nc1cc(-c2nn(C)c(=O)c3ccccc23)ccc1N1CCOCC1 ?
STEP inh: -3.7; DNMT1 inh: 3.6; Rpn11 block: 4.2; Scp1 inh: -4.3; LMPTP block: -0.5

How did CCOc1ccc(CNC(=O)C2CCN(c3nnc(C)c4c(C)n(-c5ccc(C)cc5)nc34)CC2)cc1 do in these assays?
STEP inh: 1.0; DNMT1 inh: 10.9; Scp1 inh: 16.8; LMPTP block: 19.6

Results for CSc1nsc(/C=C/Nc2ccc(C(=O)O)cc2)c1C#N ?
STEP inh: 15.2; DNMT1 inh: 65.9*; Rpn11 block: 67.9*; Scp1 inh: 29.8; LMPTP block: 23.1; DNMT1 inh conf: 8.7; DNMT1 interf: 8.8; Rpn11 inh conf: 53.2*; MMP-2 inh: -7.5; Thrombin inh: 41.7*

What do the screens show for `COc1ccc(OC)c(N2C(=O)[C@@H]3C(c4ccccc4Cl)=NO[C@@H]3C2=O)c1`?
STEP inh: 55.1*; DNMT1 inh: 114.5*; Rpn11 block: -2.9; Scp1 inh: 47.6; LMPTP block: 27.2; DNMT1 interf DR: >99; DNMT1 inh conf: 60.5*; DNMT1 interf: 2.0; STEP conf: 79.7*

What do the screens show for `O=C(COc1ccc(/C=N/NC(=O)c2cc3ccccc3o2)cc1Br)Nc1ccccc1`?
STEP inh: 64.5*; DNMT1 inh: 63.8*; Rpn11 block: 117.7*; Scp1 inh: 83.3*; LMPTP block: 29.3; DNMT1 inh conf: -2.9; DNMT1 interf: -8.6; Rpn11 inh conf: 40.7*; MMP-2 inh: -104.6; Thrombin inh: -14.9
